According to ChEMBL document CHEMBL3739331, “Synthesis and Bioactivities of Kanamycin B-Derived Cationic Amphiphiles” (J Med Chem, 2015):
≈ marks a conversion by molar mass, not a printed value. Calls of active or inactive are those of the source. The calls are words filed in the database; no cut-off is given here.

Tests used:
[1] = Hemolytic activity against mouse RBC at 7.8 ug/ml after 60 mins; format: ADME, cell-based, Erythrocyte; conditions: red blood cells, read-out: Activity
[2] = Hemolytic activity against mouse RBC at 62.5 ug/ml after 60 mins; format: ADME, cell-based, Erythrocyte; conditions: red blood cells, read-out: Activity
[3] = Hemolytic activity against mouse RBC at 100 to 500 ug/ml after 60 mins; format: ADME, cell-based; conditions: erythrocyte, 1 h
Klebsiella pneumoniae = assay: Antibacterial activity against Klebsiella pneumoniae ATCC 27736 by microdilution method; format: functional
Outline: (§1)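 Broth microdilution MIC against the named bacterial strain, reported in μg/mL; each determination run at least in duplicate.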

[4] = Activity of AAC(3)-4 (unknown origin) assessed as compound acetylation activity by Ellman's method
Bacillus subtilis = assay: Antibacterial activity against Bacillus subtilis 168 by microdilution method; format: functional; conditions: subsp. subtilis str. 168; outline: as §1
Staphylococcus aureus [5] = assay: Antibacterial activity against methicillin-resistant Staphylococcus aureus by microdilution method; format: functional
Outline: (§2)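 Broth microdilution MIC, in μg/mL, against a panel of Gram-positive and Gram-negative strains. Run at least in duplicate.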

[6] = system: Mycolicibacterium smegmatis; assay: Antibacterial activity against Mycobacterium smegmatis MC2 155 by microdilution method; format: functional; conditions: str. MC2 155; outline: as §2
Staphylococcus aureus [7] = assay: Antibacterial activity against Staphylococcus aureus ATCC 29213 by microdilution method; format: functional; outline: as §1
Staphylococcus aureus [8] = assay: Antibacterial activity against Staphylococcus aureus NRS382 (USA 100) by microdilution method; format: functional; outline: as §1
Staphylococcus aureus [9] = assay: Antibacterial activity against Staphylococcus aureus NRS383 (USA 200) by microdilution method; format: functional; outline: as §1
Staphylococcus aureus [10] = assay: Antibacterial activity against Staphylococcus aureus NRS385 (USA 300) by microdilution method; format: functional; outline: as §2
Staphylococcus aureus [11] = assay: Antibacterial activity against Staphylococcus aureus NRS22 (USA 600) by microdilution method; format: functional; outline: as §1
[12] = system: Staphylococcus epidermidis; assay: Antibacterial activity against Staphylococcus epidermidis ATCC 12228 by microdilution method; format: functional; outline: as §1
Enterococcus = assay: Antibacterial activity against vancomycin-resistant Enterococcus by microdilution method; format: functional; outline: as §2
Acinetobacter baumannii = assay: Antibacterial activity against Acinetobacter baumannii ATCC 19606 by microdilution method; format: functional; outline: as §1
Enterobacter cloacae = assay: Antibacterial activity against Enterobacter cloacae ATCC 13047 by microdilution method; format: functional; outline: as §1
Escherichia coli = assay: Antibacterial activity against Escherichia coli MC1061 by microdilution method; format: functional; outline: as §2
Pseudomonas aeruginosa = assay: Antibacterial activity against Pseudomonas aeruginosa ATCC 27853 by microdilution method; format: functional; outline: as §1
Salmonella enterica = assay: Antibacterial activity against Salmonella enterica ATCC 14028 by microdilution method; format: functional; outline: as §1
[13] = system: Bacillus subtilis subsp. subtilis str. 168; assay: Activity of Bacillus subtilis 168 APH(2'')-1a assessed as compound phosphorylation activity by Ellman's method
[14] = Activity of AAC(6')-1e/APH(2'')-1a (unknown origin) assessed as compound acetylation activity by Ellman's method
Serratia marcescens = assay: Activity of Serratia marcescens AAC(6')-2d assessed as compound acetylation activity by Ellman's method
[15] = system: Mycobacterium tuberculosis; assay: Activity of Mycobacterium tuberculosis AAC(2')-1c assessed as compound acetylation activity by Ellman's method
[16] = system: Mycobacterium tuberculosis; assay: Activity of Mycobacterium tuberculosis Eis assessed as compound acetylation activity by Ellman's method
Candida albicans [17] = assay: Antifungal activity against azole-resistant Candida albicans ATCC 10231 after 48 hrs by microbroth dilution method; format: functional; conditions: ATCC 10231, 48 h
Outline: (§3)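 Yeast MIC by broth microdilution, run in duplicate. The aminoglycoside compounds are read as MIC-0 (complete inhibition). Azoles are read as MIC-2 (50% inhibition).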

Candida albicans [18] = assay: Antifungal activity against azole-resistant Candida albicans ATCC 64124 after 48 hrs by microbroth dilution method; format: functional; conditions: ATCC 64124, 48 h; outline: as §3
Candida albicans [19] = assay: Antifungal activity against azole-susceptible Candida albicans ATCC MYA-2876 after 48 hrs by microbroth dilution method; format: functional; conditions: ATCC MYA-2876, 48 h; outline: as §3
Candida albicans [20] = assay: Antifungal activity against azole-resistant Candida albicans ATCC 90819 after 48 hrs by microbroth dilution method; format: functional; conditions: ATCC 90819, 48 h; outline: as §3
Candida albicans [21] = assay: Antifungal activity against azole-susceptible Candida albicans ATCC MYA-2310 after 48 hrs by microbroth dilution method; format: functional; conditions: ATCC MYA-2310, 48 h; outline: as §3
Candida albicans [22] = assay: Antifungal activity against azole-resistant Candida albicans MYA-1237 after 48 hrs by microbroth dilution method; format: functional; conditions: MYA-1237, 48 h; outline: as §3
Candida albicans [23] = assay: Antifungal activity against azole-resistant Candida albicans MYA-1003 after 48 hrs by microbroth dilution method; format: functional; conditions: MYA-1003, 48 h; outline: as §3
Aspergillus nidulans = assay: Antifungal activity against Aspergillus nidulans ATCC 38163 after 48 hrs by microbroth dilution method; format: functional; conditions: ATCC 38163, 48 h
Outline: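 Filamentous fungus MIC by broth microdilution, run in duplicate. All compounds are read as MIC-0 (complete inhibition).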

In the case of `CCCCCCCCCCCCCCCCSC[C@@H]1O[C@@H](O[C@@H]2[C@@H](O)[C@H](O[C@@H]3O[C@@H](CN)[C@H](O)[C@@H](O)[C@@H]3N)[C@@H](N)C[C@H]2N)[C@@H](O)[C@H](N)[C@H]1O` (stereo in doubt), the hemolysis at 1 h, 7.8 ug/ml [1] is reported as 16%, the hemolysis at 1 h, 62.5 ug/ml [2] is reported as 81% and the Activity [3] is reported as “Toxic”. For the same molecule, the MIC (Klebsiella pneumoniae) was greater than 128 µg/mL, the Activity [4] was “inactive” and the MIC (Bacillus subtilis) was greater than 128 µg/mL. For the same molecule, the MIC (Staphylococcus aureus [5]) was greater than 128 µg/mL, the MIC [6] was 8 µg/mL (≈ 11 µM) and the MIC (Staphylococcus aureus [7]) was greater than 128 µg/mL. It also gave an MIC (Staphylococcus aureus [8]) of 128 µg/mL (≈ 177 µM), an MIC (Staphylococcus aureus [9]) greater than 128 µg/mL and an MIC (Staphylococcus aureus [10]) greater than 128 µg/mL. For the same molecule, the MIC (Staphylococcus aureus [11]) was 128 µg/mL (≈ 177 µM), the MIC [12] was greater than 128 µg/mL and the MIC (Enterococcus) was 128 µg/mL (≈ 177 µM). It also gave an MIC (Acinetobacter baumannii) greater than 128 µg/mL, an MIC (Enterobacter cloacae) greater than 128 µg/mL and an MIC (Escherichia coli) greater than 128 µg/mL. For the same molecule, the MIC (Pseudomonas aeruginosa) was greater than 128 µg/mL, the MIC (Salmonella enterica) was greater than 128 µg/mL and the Activity [13] was “inactive”. The Activity [14] was “inactive”, the Activity (Serratia marcescens) was “inactive” and the Activity [15] was “inactive”. The Activity [16] was “inactive”, the MIC (Candida albicans [17]) was 3.9 µg/mL (≈ 5.39 µM) and the MIC (Candida albicans [18]) was 3.9 µg/mL (≈ 5.39 µM). For the same molecule, the MIC (Candida albicans [19]) was 3.9 µg/mL (≈ 5.39 µM), the MIC (Candida albicans [20]) was 3.9 µg/mL (≈ 5.39 µM) and the MIC (Candida albicans [21]) was 3.9 µg/mL (≈ 5.39 µM). It also gave an MIC (Candida albicans [22]) of 3.9 µg/mL (≈ 5.39 µM), an MIC (Candida albicans [23]) of 3.9 µg/mL (≈ 5.39 µM) and an MIC (Aspergillus nidulans) of 1.95 µg/mL (≈ 2.69 µM).
